# From PubChem
# NPY-Y2 PAM-ag: NPY-Y2 potentiators or agonists, primary screen, cell-based | Neuropeptide Y receptor type 2 (Homo sapiens), P49146 | cells expressing NPY-Y2, potentiator/agonist read-out | activation, % at 3.6 µM | 220,000 tested, 0.45% active; in the data active means activation above about 27%;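 further: cells stimulated with NPY near EC25 plus isoproterenol at EC100; 0% = vehicle plus submaximal agonist and 100% = vehicle plus saturating agonist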
# NPY-Y1 PAM-ag: NPY-Y1 receptor potentiators or agonists, primary screen, cell-based; activation, % at 3.6 µM; Neuropeptide Y receptor type 1 (Homo sapiens), P25929; NPY-Y1 expressing cells, potentiator/agonist activation; 220,000 tested, 0.37% active; in the data active means activation above about 33%, passing the limit was not always enough;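 further: cells stimulated with NPY at EC10 then isoproterenol at EC100; 0% = low agonist plus stimulus and 100% = saturating agonist plus stimulus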
# Target sequence (P25929 whole entry, looked up): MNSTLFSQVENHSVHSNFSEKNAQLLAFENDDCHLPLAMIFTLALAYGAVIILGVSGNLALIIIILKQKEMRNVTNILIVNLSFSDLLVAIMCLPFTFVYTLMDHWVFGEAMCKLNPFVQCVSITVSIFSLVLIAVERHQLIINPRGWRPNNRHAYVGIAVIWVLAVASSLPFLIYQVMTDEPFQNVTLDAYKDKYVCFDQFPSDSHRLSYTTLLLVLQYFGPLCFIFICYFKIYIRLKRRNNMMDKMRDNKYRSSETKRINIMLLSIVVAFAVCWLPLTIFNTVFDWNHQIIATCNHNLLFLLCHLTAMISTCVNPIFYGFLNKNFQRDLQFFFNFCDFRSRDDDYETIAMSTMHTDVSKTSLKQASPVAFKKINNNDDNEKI
# EP2 modulator: EP2 receptor modulators, cAMP readout, primary screen, cell-based, HTRF cAMP, PGE2 stimulation; 260,000 tested, 0.83% active; AID 940, 2007; Prostaglandin E2 receptor EP2 subtype (Homo sapiens), P43116; EP2-expressing cells, cAMP HTRF FRET, PGE2 co-stimulation; induction, % at 25 µM;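 active means compounds whose cAMP rise, as percent of the full-agonist control response, exceeds 60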;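 further: rat C6 glioma line stably carrying human EP2 under a CMV promoter; the protocol text gives 20 µM as final concentration; 100% = response of wells given 1 µM PGE2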
# NPY Y2 blocker: NPY-Y2 receptor antagonists, primary screen, cell-based; NPY-Y2 expressing cells, antagonist mode; inhibition, % at 2.7 µM; 140,000 tested, 0.99% active; AID 793, 2007; in the data active means inhibition above about 17%;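 further: 0% = vehicle with agonist challenge and 100% = reference antagonist with challenge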
# NPY-Y1 antag: NPY-Y1 receptor antagonists, primary screen, cell-based; Neuropeptide Y receptor type 1 (Homo sapiens), P25929; HEK293-CNG Y1 cells, membrane potential fluorescence; NPY at EC95, then isoproterenol; inhibition, % at 3.6 µM; AID 1040, 2008; 200,000 tested, 1% active;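 active means inhibition above the campaign mean inhibition of all tested compounds plus 3 SD, cut at about 20% in these data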;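 further: 0% = DMSO wells given NPY plus isoproterenol and 100% = isoproterenol alone without NPY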
#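 Test system: HEK293 cells co-expressing NPY Y1 receptor and cyclic-nucleotide gated channel; Also added: NPY (25 nM), isoproterenol (1 µM), Ro 20-1724 (25 µM); Compound dosing: one concentration, 3.6 µM, in 0.4% DMSO; Timing: dye 3 h, compound 60 min room temperature, stimulation 45 min; Technique: Membrane-potential fluorescent dye readout.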
# EP2 antag: human EP2 receptor antagonists, primary screen, TR-FRET cAMP, C6 glioma cells | Prostaglandin E2 receptor EP2 subtype (Homo sapiens), P43116 | C6 glioma cells expressing human EP2; cells stimulated with saturating PGE2 | inhibition, % at 25 µM | 260,000 tested, 0.52% active;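 active means percent inhibition above 40 after rounding to a whole number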;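 further: rat C6 glioma host cells with rolipram phosphodiesterase inhibitor present; the protocol text gives 20 µM as final concentration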
# An asterisk follows results filed as active; · = no result shown. Shown are actives, neighbours in structure and some others; about 2.8% of the full set was active somewhere.
SMILES,NPY-Y2 PAM-ag,NPY-Y1 PAM-ag,EP2 modulator,NPY Y2 blocker,NPY-Y1 antag,EP2 antag
CC1CCCCN1S(=O)(=O)c1ccc(S(=O)(=O)N2CCCCC2)cc1 (centres undefined),·,·,-33,·,·,10
Cc1ccc(N/C(N)=N/c2nc(CSc3nnc(C)s3)cc(=O)[nH]2)c(C)c1,-6,11,-19,·,20*,5
C=CCc1ccccc1OCC(O)CN(C(C)C)C(C)C (centres undefined),97*,103*,-5,5,-18,15
COc1ccc(OC)c(-c2[nH]nc3c2C(c2c(Cl)cccc2Cl)C(C#N)=C(N)O3)c1 (centres undefined),·,·,4,·,·,11
CCOC(=O)C(C)(C)Sc1nnc(COc2ccccc2)n1CC,·,·,-37,·,·,12
COCc1[nH]nc2c1C(c1cccc(F)c1)C(C#N)=C(N)O2 (centres undefined),·,·,-12,·,·,11
O=C(Cn1nc(-c2cccc3ncccc23)oc1=O)N1CCCC1,·,·,12,·,·,·
COc1cc2nncc(SCc3ccc(Cl)c(Cl)c3)c2cc1OC,·,·,5,·,·,54*
Cc1[nH]c2c(C(=O)NCCS(=O)(=O)NC3CCCCC3)cccc2c1C,·,·,-90,·,·,6
C=CCc1ccccc1OCC(O)CN1CCN(c2ccc(OC)cc2)CC1 (centres undefined),80*,91*,26,4,-15,1
Cc1ccc(-c2cc(C(=O)N3CCC(C(N)=O)CC3)no2)cc1,·,·,-18,·,·,8
CCCN1C2CCCC1CC(NC(=O)c1ccc(OCC)cc1)C2 (centres undefined),·,·,23,·,·,13
Nc1ccn([C@H]2O[C@H](CO)[C@@H]3[O][Sn]([c]4ccccc4)([c]4ccccc4)[O][C@@H]32)c(=O)n1,·,·,22,·,·,42*
Cc1cc(N)c2ccccc2[n+]1CCCCCCCCCC[n+]1c(C)cc(N)c2ccccc21,·,·,21,·,·,9
N=c1n(CCN2CCCCC2)c2ccccc2n1CC(O)c1cccc(Br)c1 (centres undefined),-20,-39,-5,32*,41*,18
Cc1cc2c3c(c1)C(C)(c1ccccc1)CC(C)(C)N3C(=O)C21C(C#N)=C(N)OC2=C1C(=O)CC(C)(C)C2 (centres undefined),-6,15,17,-2,-6,7
C1CCC(CNCCN2CCOCC2)CC1,·,·,-26,·,·,12
CN(C1=C(NC(=O)c2ccccc2)C(=O)c2ccccc2C1=O)C1CCS(=O)(=O)C1 (centres undefined),-6,-30,-59,1,12,44*
CC[C@H](Cn1ncc2ccccc2c1=O)NC(=O)c1ccc2c(c1)Sc1ccccc1O2,·,·,-46,·,·,·
COc1ccc(C2(C(=O)NCc3ccccc3Cl)CCOCC2)cc1OC,2,14,10,·,-3,13
CC(C)(C)c1ccc(CN2C3=NCCCN3c3ccccc32)cc1,-35,-63,-52,20*,25*,23
COC(=O)[C@H]1C[C@@H]1[C@H](NC(=O)c1cnccn1)c1ccccc1,84*,23,33,1,2,8
Cc1cc2ccccc2n2c(=O)n(CC(=O)NC3CCCC3)nc12,·,·,-17,·,·,11
Cc1cccc(Oc2nc(CN3CCOCC3)nc3sc4c(c23)CCCC4)c1,-3,-22,39,29*,20*,15
O=C1C=CC(=O)N1CCNc1ncc(C(F)(F)F)cc1Cl,10,2,-50,·,1,101*
SMILES,NPY-Y2 PAM-ag,NPY-Y1 PAM-ag,EP2 modulator,NPY Y2 blocker,NPY-Y1 antag,EP2 antag
COc1cccc(C2N(c3ccccc3)CCN2c2ccccc2)c1OC,3,3,64*,·,4,3
COc1ccc(C(c2nnnn2C2CCCCC2)N2CCN(Cc3ccccc3)CC2)cc1OC (centres undefined),·,·,6,·,·,6
CCOC(=O)c1c(NC(=O)C2C3C=CC(C3)C2C(=O)O)sc2c1CCC(C)C2 (centres undefined),11,1,24,8,6,18
CC(=O)Nc1ccc(/C=C/c2ccc3cccc([N+](=O)[O-])c3n2)cc1,-5,12,-16,·,·,10
Cc1oc2c(c1C(=O)c1ccccc1)C(=O)C(=O)c1ccccc1-2,22,14,-44,1,1,57*
N#Cc1nc(Cc2ccccc2)oc1N1CCC(Cc2ccccc2)CC1,-10,-8,-2,12,15,13
CCc1cccc(N(C(=O)c2csnn2)C(C(=O)NC(C)(C)C)c2ccc(C)o2)c1 (centres undefined),·,·,6,·,·,5
CCOC(=O)c1cc2sc(C)cc2n1CC(=O)N(C(C)C)C(C)C,·,·,25,·,·,7
CC(=O)COC(=O)c1cc(-c2ccccc2)nc2ccc(Br)cc12,·,·,68*,·,·,25
Cc1ccccc1Nc1c(-c2ccncc2)nc2ccc(Cl)cn12,45*,54*,17,·,-6,7
O=C(C1CCCO1)N1CCC(c2nc3sc4c(c3c(=O)[nH]2)CCCC4)CC1 (centres undefined),·,·,-55,·,·,·
Cc1ccc(OCCCN2C(=O)C(=O)c3cccc(C)c32)cc1,-8,-35,63*,3,1,24
O=C(O)c1ccccc1C(=O)Nc1ccccc1,13,10,7,2,-1,5
COC(=O)CSc1nnc(Cc2csc(Nc3ccc(F)cc3)n2)n1C,·,·,-4,·,·,10
O=C(Nc1ccccc1Cl)C1(c2ccccc2)CC1(Cl)Cl (centres undefined),-3,-6,62*,8,5,4
Cc1ccc(C)c(NC(=O)c2cc(-c3cccnc3)nc3ccccc23)c1,3,2,29,·,7,8
O=C(c1ncoc1-c1ccc(F)cc1)N1CCC2(CC1)C(=O)NCN2c1ccccc1,·,·,-7,·,·,7
Cc1ccc2nc(N3C(=O)C(O)=C(C(=O)c4ccco4)C3c3ccc(O)cc3)sc2c1 (centres undefined),·,·,-16,·,·,28
N=c1n(CCN2CCCCC2)c2ccccc2n1CC(O)c1ccc(Cl)c(Cl)c1 (centres undefined),-23,-37,-52,53*,36*,·
CC(O)c1c(OCc2ccccc2)ncnc1OCc1ccccc1 (centres undefined),-14,-27,-9,3,33*,3
Cc1ccn2c(Nc3ccccc3C)c(-c3cccnc3)nc2c1,53*,61*,23,·,0,3
CC(=O)Nc1ccc(S(=O)(=O)N2CCN(c3cc(C)nc4ccccc34)CC2)cc1,14,3,-20,-1,6,9
S=c1[nH]nc(-c2ccco2)n1/N=C/c1cccc(Cl)c1Cl,-3,2,61*,4,4,1
CC(C)c1[nH]nc2c1C(c1cccc(F)c1)C(C#N)=C(N)O2 (centres undefined),·,·,-49,·,·,12
C/C(NC(=O)c1cccs1)=C1\C(=O)C[C@@H]2[C@H]1C2(C)C,-11,-13,30,5,22*,2
